# In publication PMC9891257 (RNA, 2023):
# Values joined by “and” are separate entries in the source; they are usually repeats but may differ in a detail not shown here. Identical values can stand only once.
# What was measured:
# [1] = tested on: Rabbit reticulocyte lysate; assay: Translation of luciferase mRNA capped with cap analogs in RRL system; type: biochemical; conditions: for Relative cap-dependent translation efficiency / Relative translation efficiency: Rabbit reticulocyte lysate; for Relative cap-dependent translation efficiency: relative to m^7GpppG; for Relative translation efficiency: relative to m^7GpppG-capped transcript
# Method in brief: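 Firefly luciferase mRNA made by SP6 transcription of PCR template, 1 h at 37°C, with 0.5 mM ATP/CTP/UTP, 0.1 mM GTP, 0.5 mM cap analog (cap:GTP 5:1). Then DNase I treatment. Translated in 40% Flexi rabbit reticulocyte lysate with 0.01 mM amino acids, 0.9 mM Mg acetate, 190 mM K acetate. Lysate preincubated 60 min at 30°C, then 60 min with mRNA. Luciferase luminescence expressed relative to m7GpppG-capped mRNA.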
# [2] = molecular target: murine eIF4E (Mus musculus, UniProt P63073); assay: Thermal stability of eIF4E by DSF in the presence of cap analogs; type: binding; conditions: for Tm (at 100 μM of ligand): murine eIF4E, 100 μM ligand, apo form 38.42; for ΔTm (at 100 μM of ligand): in relation to eIF4E in apo form
# murine eIF4E, sequence (P63073 28-217): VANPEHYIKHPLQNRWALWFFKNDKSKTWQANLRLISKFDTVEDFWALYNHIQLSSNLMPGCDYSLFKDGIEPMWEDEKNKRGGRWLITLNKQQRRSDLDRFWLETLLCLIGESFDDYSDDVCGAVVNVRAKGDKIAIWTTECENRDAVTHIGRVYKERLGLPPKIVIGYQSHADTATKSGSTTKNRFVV
# Method in brief: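 Murine eIF4E (aa 28–217), 4 μM final, with 5× SYPRO Orange in HEPES/KOH pH 7.2, 100 mM KCl, 0.5 mM EDTA, 1 mM DTT. Test compound at 100 μM final (single point) or 1–100 μM series. Heated 22–95°C at 0.5°C/30 sec, fluorescence read each step. Normalized signal fitted to a two-state denaturation model for Tm. ΔTm is relative to apo eIF4E. Apparent Kd is from ΔTm change with rising ligand concentration.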
# [3] = molecular target: T1, SP6 RNA polymerase (Enterobacteria phage SP6, UniProt P06221); assay: Efficiency of cap analog incorporation into short RNA25 in IVT; type: biochemical; conditions: RNA25nt, densitometry
# T1 sequence (P06221 1-874): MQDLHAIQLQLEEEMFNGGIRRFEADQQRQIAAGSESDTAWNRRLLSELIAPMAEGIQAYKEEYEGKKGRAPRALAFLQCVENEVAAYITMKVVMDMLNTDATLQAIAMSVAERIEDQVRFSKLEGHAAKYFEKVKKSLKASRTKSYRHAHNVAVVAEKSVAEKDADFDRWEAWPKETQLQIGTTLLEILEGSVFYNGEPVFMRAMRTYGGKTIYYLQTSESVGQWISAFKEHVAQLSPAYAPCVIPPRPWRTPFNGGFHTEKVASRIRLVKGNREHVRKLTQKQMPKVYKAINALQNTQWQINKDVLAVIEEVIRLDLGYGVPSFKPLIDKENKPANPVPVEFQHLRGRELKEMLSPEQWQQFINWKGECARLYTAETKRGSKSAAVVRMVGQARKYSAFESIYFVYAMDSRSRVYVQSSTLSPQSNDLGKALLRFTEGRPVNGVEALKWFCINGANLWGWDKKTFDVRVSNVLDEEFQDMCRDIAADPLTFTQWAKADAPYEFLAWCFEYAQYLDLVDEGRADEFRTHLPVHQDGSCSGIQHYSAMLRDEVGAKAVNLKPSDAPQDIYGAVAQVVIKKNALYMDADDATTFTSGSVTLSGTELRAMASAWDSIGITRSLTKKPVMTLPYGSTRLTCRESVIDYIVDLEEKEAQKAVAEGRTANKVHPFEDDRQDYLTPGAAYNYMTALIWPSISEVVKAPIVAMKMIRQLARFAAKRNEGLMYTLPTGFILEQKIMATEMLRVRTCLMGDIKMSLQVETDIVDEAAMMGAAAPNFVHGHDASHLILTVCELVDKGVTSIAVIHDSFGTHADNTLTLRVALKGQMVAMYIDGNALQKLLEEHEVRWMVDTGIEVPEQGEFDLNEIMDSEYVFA
# Method in brief: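 DNase I digestion. 3′ ends trimmed with DNAzyme (30 pmol per 400 ng RNA, 50 mM Tris pH 7.4, 50 mM MgCl2, 1 h, 37°C), giving 25-nt RNA. Capped versus uncapped pppRNA bands quantified densitometrically.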
# [4] = molecular target: hNudt16 (Homo sapiens, UniProt Q96DE0); assay: 5′ cap hydrolysis of analog-capped RNA25 with hNudt16; type: biochemical; conditions: 30 min reaction with hNudt16; for % of hydrolysis SP6 product: RNA made with SP6 polymerase; for % of hydrolysis T7 product: RNA made with T7 polymerase
# hNudt16, sequence (Q96DE0 whole entry): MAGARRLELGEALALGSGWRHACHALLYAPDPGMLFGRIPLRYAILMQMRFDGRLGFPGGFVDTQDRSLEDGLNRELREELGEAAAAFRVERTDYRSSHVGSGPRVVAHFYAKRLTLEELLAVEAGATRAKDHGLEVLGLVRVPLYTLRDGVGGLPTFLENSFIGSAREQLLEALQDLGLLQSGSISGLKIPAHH
# Method in brief: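 Substrate: 50 ng 25-nt cap-analog RNA with trimmed 3′ ends. Digested with 2.5 µM hNudt16 in 40 mM Tris pH 7.9, 100 mM NaCl, 6 mM MgCl2, 2 mM DTT for 30 min at 37°C. Stopped with formamide loading dye, 5 min at 75°C. Run on 15% polyacrylamide/7 M urea, SYBR Gold stain. Hydrolysis = densitometric % loss of capped band; mean ± SD, three experiments. Orientation inferred from hydrolysis pattern.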
# [5] = tested on: cap-dependent translation; conditions: translation inhibition; ref Wojcik et al. 2021; cited from earlier work
# [6] = molecular target: cap-dependent translation in RRL system; type: biochemical, rabbit; conditions: inhibition of ARCA-mRNA luciferase translation in RRL system; mean ± SD
# Method in brief: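 Flexi rabbit reticulocyte lysate preincubated 60 min at 30°C under cap-dependent conditions. Then m2^7,3′O GpppG-capped firefly luciferase mRNA was added together with increasing concentrations of cap analog, and incubated a further 60 min at 30°C. Luminescence read immediately. IC50 by nonlinear regression; mean ± SD of ≥3 independent replicates. Ratio expresses IC50 relative to m7GpppG control.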
translation level in comparison to m^7GpppG-capped transcript ([1]; RRL) [%],Relative cap-dependent translation efficiency [1],Relative translation efficiency [1],Tm (at 100 μM of ligand) [2] [°C],capped fraction (capping efficiency) [3] [%],% of hydrolysis SP6 product [4],% of hydrolysis T7 product [4] [%],"Relative translation efficiency ([1]; listed as m2^7,3'-OGpppG)",ΔTm (at 100 μM of ligand) [2],"ΔTm (at 100 μM of ligand) ([2]; listed as m2^7,3'OGpppG) [°C]",IC50 [6] [µM],Compound,IC50 [5] [µM]
~10,0,0.09 ± 0.06,38.62,,,,,,,,Nc1nc2c(ncn2[C@@H]2O[C@H](COP(=O)(O)OP(=O)(O)OP(=O)(O)OC[C@H]3O[C@@H](n4cnc5c(N)ncnc54)[C@H](O)[C@@H]3O)[C@@H](O)[C@H]2O)c(=O)[nH]1 [ApppG],
,,,,85.3 ± 0.8,86.2 ± 3.9% and 86.18%,82.06,,,,,Nc1nc2c(ncn2[C@@H]2O[C@H](COP(=O)(O)OP(=O)(O)OP(=O)(O)OC[C@H]3O[C@@H](n4cnc5c(=O)[nH]c(N)nc54)[C@H](O)[C@@H]3O)[C@@H](O)[C@H]2O)c(=O)[nH]1 [GpppG],
,1.53 ± 0.20,1.47,47.53,65.8 ± 2.4,8.7 ± 2.0%,4.81,1.47 ± 0.17,around 10 °C,9.11,,"CO[C@H]1[C@@H](O)[C@H]([n+]2cn(C)c3c(=O)[nH]c(N)nc32)O[C@@H]1COP(=O)([O-])OP(=O)(O)OP(=O)(O)OC[C@H]1O[C@@H](n2cnc3c(=O)[nH]c(N)nc32)[C@H](O)[C@@H]1O [m2^7,3′OGpppG]",
,1,1,48.10,74.3 ± 3.5,45.74%,32.24,,,,8.94 ± 0.86,Cn1c[n+]([C@@H]2O[C@H](COP(=O)(O)OP(=O)([O-])OP(=O)(O)OC[C@H]3O[C@@H](n4cnc5c(=O)[nH]c(N)nc54)[C@H](O)[C@@H]3O)[C@@H](O)[C@H]2O)c2nc(N)[nH]c(=O)c21 [m^7GpppG],11.4 ± 2.4
